ChEMBL document CHEMBL4229392, “An Efficient Buchwald-Hartwig/Reductive Cyclization for the Scaffold Diversification of Halogenated Phenazines: Potent Antibacterial Targeting, Biofilm Eradication, and Prodrug Exploration” (J Med Chem, 2018)
pIC50: −log10 of the molar value. Values after ≈ are worked out from the molar mass of the structure shown. Active and inactive are the calls of the source. No cut-off for these calls is given here.

Experiments:
[1] = Hemolytic activity in human RBC at 200 uM after 1 hr relative to control; format: ADME, cell-based, Erythrocyte; conditions: red blood cells (erythrocytes), read-out: Activity
How it was run: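 Human RBCs drawn fresh into EDTA were washed three times in Tris-buffered saline (0.01 M Tris, 0.155 M NaCl, pH 7.2). 2% hRBC suspension was added to compound from DMSO stock, final 200 µM, for 1 h at 37 °C, then centrifuged and supernatant OD405 read. Scaled between DMSO (0%) and Triton X (100%). Three independent experiments.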

Enterococcus faecium [2] = assay: Antibacterial activity against vancomycin-resistant Enterococcus faecium ATCC 700221 after 16 to 18 hrs by broth microdilution method; format: functional
How it was run: (§1)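 CLSI broth microdilution in Lysogeny Broth, eleven two-fold dilutions spanning 0.10–100 µM; ~10^5 cells per well from log-phase culture; DMSO vehicle (top 1% v/v). MIC = lowest concentration preventing growth after 16–18 h at 37 °C, supported by OD600; three independent experiments.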

[3] = test system: Mycobacterium tuberculosis; assay: Antibacterial activity against Mycobacterium tuberculosis H37Ra ATCC 25177 after 7 days; format: functional; conditions: H37Ra ATCC 25177, 168 h
How it was run: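 M. tuberculosis H37Ra grown two weeks in Middlebrook 7H9, diluted to OD600 0.01; two-fold serial dilutions 0.024–50 µM (streptomycin positive control, 0.16–340 µM); final DMSO 0.5%. Incubated 7 days at 37 °C; MIC = lowest concentration with no growth, OD600 recorded; three independent experiments.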

[4] = test system: Staphylococcus epidermidis; assay: Induction of biofilm eradication of methicillin-resistant Staphylococcus epidermidis ATCC 35984 after 24 hrs by calgary biofilm device method; format: functional
How it was run: (§2)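 Calgary device: biofilms established 24 h at 37 °C from mid-log culture diluted 1,000-fold in TSBG (0.5% glucose), washed, exposed 24 h to 2-fold serial dilutions, then peg lid moved to fresh TSBG for 24 h recovery. MBEC = lowest concentration giving no turbidity; at least three independent experiments.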

Staphylococcus aureus [5] = assay: Induction of biofilm eradication of methicillin-resistant Staphylococcus aureus 2 after 24 hrs by calgary biofilm device method; format: functional; how it was run: as §2
[6] = test system: Staphylococcus epidermidis; assay: Bactericidal activity against methicillin-resistant Staphylococcus epidermidis ATCC 35984 planktonic cells after 24 hrs by calgary biofilm device method; format: organism-based
How it was run: (§3)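 Biofilms grown 24 h at 37 °C on Calgary device pegs from mid-log culture diluted 1,000-fold in TSB + 0.5% glucose; washed pegs challenged 24 h at 37 °C with 2-fold serial dilutions. Challenge medium subcultured into fresh TSBG overnight; MBC = concentration without visible turbidity; at least three independent experiments.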

Staphylococcus aureus [7] = assay: Induction of biofilm eradication of methicillin-resistant Staphylococcus aureus BAA-44 after 24 hrs by calgary biofilm device method; format: functional; how it was run: as §2
HeLa = assay: Cytotoxicity against human HeLa cells after 24 hrs by LDH release assy; format: cell-based
How it was run: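 HeLa cells in DMEM with 10% FBS at 37 °C, 5% CO2, dosed at 70-80% confluence with compound diluted in medium at 25, 50 and 100 µM for 24 h. Supernatant mixed with LDH reaction mixture, 30 min at room temperature, stopped, A490 read. Triton X-100 (2% v/v) as maximal-release control, medium only as no-death control, DMSO as vehicle. Three independent experiments.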

Staphylococcus aureus [8] = assay: Bactericidal activity against methicillin-resistant Staphylococcus aureus 2 planktonic cells after 24 hrs by calgary biofilm device method; format: organism-based; how it was run: as §3
Staphylococcus aureus [9] = assay: Bactericidal activity against methicillin-resistant Staphylococcus aureus BAA-1707 planktonic cells after 24 hrs by calgary biofilm device method; format: organism-based; how it was run: as §3
Enterococcus faecium [10] = assay: Induction of biofilm eradication of vancomycin-resistant Enterococcus faecium ATCC 700221 after 24 hrs by calgary biofilm device method; format: functional; how it was run: as §2
Staphylococcus aureus [11] = assay: Bactericidal activity against methicillin-resistant Staphylococcus aureus BAA-44 planktonic cells after 24 hrs by calgary biofilm device method; format: organism-based; how it was run: as §3
Enterococcus faecium [12] = assay: Bactericidal activity against vancomycin-resistant Enterococcus faecium ATCC 700221 planktonic cells after 24 hrs by calgary biofilm device method; format: organism-based; how it was run: as §3
Staphylococcus aureus [13] = assay: Induction of biofilm eradication of methicillin-resistant Staphylococcus aureus BAA-1707 after 24 hrs by calgary biofilm device method; format: functional; how it was run: as §2
[14] = test system: Staphylococcus epidermidis; assay: Antibacterial activity against methicillin-resistant Staphylococcus epidermidis ATCC 35984 after 16 to 18 hrs by broth microdilution method; format: functional
Staphylococcus aureus [15] = assay: Antibacterial activity against methicillin-resistant Staphylococcus aureus 2 after 16 to 18 hrs by broth microdilution method; format: functional; how it was run: as §1
Staphylococcus aureus [16] = assay: Antibacterial activity against methicillin-resistant Staphylococcus aureus BAA-1707 after 16 to 18 hrs by broth microdilution method; format: functional; how it was run: as §1
[17] = Metal chelating activity assessed as compound-Fe2+ complex formation at 5 mM by UV-vis spectrometry
How it was run: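 HP solutions given ammonium iron(II) sulfate hexahydrate; UV-vis scans 300–700 nm in 2 nm steps, λmax 374 nm. Loss of absorbance at 374 nm taken as loss of free hydroxyphenazine and formation of phenazine–iron(II) complex.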

[18] = Half life in human serum by LC-MS analysis; format: ADME, cell-free
How it was run: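 Human serum pre-warmed to 37 °C, spiked with prodrug from 10 mM DMSO stock plus internal standard, vortexed, then held 1 to 60 min. At each time point, acetonitrile with 0.5% formic acid was added to precipitate proteins. Released active HP was quantified as its ratio to internal standard against standard curves.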

Staphylococcus aureus [19] = assay: Antibacterial activity against methicillin-resistant Staphylococcus aureus BAA-1707 after 16 hrs by agar diffusion method; format: functional
[20] = Metal chelating activity assessed as compound-copper complex formation by UV-vis spectrometry

SMILES	hemolysis at 1 h, 200 µM [1] [%]	MIC (Enterococcus faecium [2]) [µM]	MIC [3] [µM]	MBEC [4] [µM]	MBEC (Staphylococcus aureus [5]) [µM]	MBC [6] [µM]	pIC50 (HeLa)	MBC (Staphylococcus aureus [8]) [µM]	MBC (Staphylococcus aureus [9]) [µM]	MBEC (Enterococcus faecium [10]) [µM]	MBC (Enterococcus faecium [12]) [µM]	MBEC (Staphylococcus aureus [13]) [µM]	MIC [14] [µM]	MIC (Staphylococcus aureus [15]) [µM]	MIC (Staphylococcus aureus [16]) [µM]	further results
Oc1c(Br)cc(Br)c2nc3ccccc3nc12	≤ 1	6.25 (≈ 2.21 µg/mL)	25 (≈ 8.85 µg/mL)	100	100	50 (≈ 17.7 µg/mL)	< 4.00	50 (≈ 17.7 µg/mL)	18.8 to 37.5 (≈ 6.66 to 13.3 µg/mL)	9.38	23.5 (≈ 8.32 µg/mL)	150				MBEC (Staphylococcus aureus [7]): 150 µM; MBC (Staphylococcus aureus [11]): 37.5 µM (≈ 13.3 µg/mL)
CO[C@H]1/C=C/O[C@@]2(C)Oc3c(C)c(O)c4c(O)c(c(/C=N/N5CCN(C)CC5)c(O)c4c3C2=O)NC(=O)/C(C)=C\C=C\[C@H](C)[C@H](O)[C@@H](C)[C@@H](O)[C@@H](C)[C@H](OC(C)=O)[C@@H]1C [RIFAMPIN]				15.6	46.9	3 (≈ 2.47 µg/mL)		2 (≈ 1.65 µg/mL)					0.1 (≈ 0.0823 µg/mL)	0.1 (≈ 0.0823 µg/mL)		
CN[C@H](CC(C)C)C(=O)N[C@H]1C(=O)N[C@@H](CC(N)=O)C(=O)N[C@H]2C(=O)N[C@H]3C(=O)N[C@H](C(=O)N[C@H](C(=O)O)c4cc(O)cc(O)c4-c4cc3ccc4O)[C@H](O)c3ccc(c(Cl)c3)Oc3cc2cc(c3O[C@@H]2O[C@H](CO)[C@@H](O)[C@H](O)[C@H]2O[C@H]2C[C@](C)(N)[C@H](O)[C@H](C)O2)Oc2ccc(cc2Cl)[C@H]1O [VANCOMYCIN]	≤ 1	> 100		>2000	>2000	3 (≈ 4.35 µg/mL)		3 (≈ 4.35 µg/mL)	3.9 (≈ 5.65 µg/mL)	150	> 200	>2000				MBEC (Staphylococcus aureus [7]): >2000 µM
CCN(CC)c1ccc2nc3c(O)c(Br)cc(Br)c3nc2c1Br	≤ 1	0.3 (≈ 0.151 µg/mL)		6.25		9.38 (≈ 4.73 µg/mL)	< 4.00		9.38 (≈ 4.73 µg/mL)			4.69	0.1 (≈ 0.0504 µg/mL)	0.3 (≈ 0.151 µg/mL)	0.15 (≈ 0.0756 µg/mL)	
Cc1ccc2nc3c(Br)cc(Br)c(O)c3nc2c1C		> 100											> 100		> 100	Activity [17]: inactive
CCc1ccc2nc3c(O)c(Br)cc(Br)c3nc2c1	3	2.35 (≈ 0.898 µg/mL)	6.25 (≈ 2.39 µg/mL)	75	150	50 (≈ 19.1 µg/mL)	< 4.30	75 (≈ 28.7 µg/mL)	75 (≈ 28.7 µg/mL)		50 (≈ 19.1 µg/mL)	150	0.1 (≈ 0.0382 µg/mL)	0.59 (≈ 0.225 µg/mL)	0.1 (≈ 0.0382 µg/mL)	MBEC (Staphylococcus aureus [7]): 75 µM; MBC (Staphylococcus aureus [11]): 75 µM (≈ 28.7 µg/mL)
CS(=O)(=O)N1CCN(C(=O)Oc2c(Br)cc(Br)c3nc4ccccc4nc23)C1=O	≤ 1	3.13 (≈ 1.7 µg/mL)		37.5		18.8 (≈ 10.2 µg/mL)	< 4.00		37.5 (≈ 20.4 µg/mL)	9.38	9.38 (≈ 5.1 µg/mL)	75	1.56 (≈ 0.849 µg/mL)			half-life [18]: < 1 min
Cc1cc(C)c2nc3c(Br)cc(Br)c(O)c3nc2c1	2.2	0.2 (≈ 0.0764 µg/mL)	50 (≈ 19.1 µg/mL)				< 4.00						0.1 (≈ 0.0382 µg/mL)	0.3 (≈ 0.115 µg/mL)	0.075 to 0.08 (≈ 0.0287 to 0.0306 µg/mL)	
CC(=O)NC[C@H]1CN(c2ccc(N3CCOCC3)c(F)c2)C(=O)O1 [LINEZOLID]	≤ 1				>2000				31.3 (≈ 10.6 µg/mL)			>2000		3.13 (≈ 1.06 µg/mL)	12.5 (≈ 4.22 µg/mL)	
Oc1c(Br)cc(Br)c2nc3cc(Oc4ccccc4)ccc3nc12	≤ 1	0.2 (≈ 0.0892 µg/mL)	6.25 (≈ 2.79 µg/mL)				< 4.00						0.1 (≈ 0.0446 µg/mL)	0.39 (≈ 0.174 µg/mL)	0.075 (≈ 0.0335 µg/mL)	MBC (Staphylococcus aureus [11]): 25 µM (≈ 11.2 µg/mL)
CC(C)(C)c1ccc2nc3c(O)c(Br)cc(Br)c3nc2c1	≤ 1	0.1 (≈ 0.041 µg/mL)		3.13	3.13	6.25 (≈ 2.56 µg/mL)	< 4.00	3.13 (≈ 1.28 µg/mL)			1.56 (≈ 0.64 µg/mL)		0.1 (≈ 0.041 µg/mL)	0.1 (≈ 0.041 µg/mL)	0.1 (≈ 0.041 µg/mL)	
CC1=C(C)C(=O)C(COC(=O)OCOc2c(Br)cc(Br)c3nc4cc(Cl)ccc4nc23)=C(C)C1=O	2.7	1.56 (≈ 0.974 µg/mL)		25		12.5 (≈ 7.81 µg/mL)	< 4.00		6.25 (≈ 3.9 µg/mL)	3.13	3.13 (≈ 1.96 µg/mL)	12.5			0.15 (≈ 0.0937 µg/mL)	inhibition zone (IZ) (Staphylococcus aureus [19]): 2.86 cm2; half-life [18]: 11.4 min
CCc1cccc2nc3c(Br)cc(Br)c(O)c3nc12		> 100											> 100		> 100	Activity [20]: inactive; Activity [17]: inactive
